Legend:
NCI-H226 = experiment: Cytotoxicity against human NCI-H226 cells assessed as cell growth at 10 uM after 48 hrs by SRB assay relative to control; assay type: functional; conditions: NCI-H226, 48 h, read-out: Activity
Procedure, shortened: (§1)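 First-stage NCI DTP one-dose screen against the 60 human tumour cell line panel. Compounds were tested at a single 10 μM level, and results are given as growth percentage.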

UACC-62 = experiment: Cytotoxicity against human UACC62 cells assessed as cell growth at 10 uM after 48 hrs by SRB assay relative to control; assay type: functional; conditions: UACC-62, 48 h, read-out: Activity
Procedure, shortened: (§2)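 NCI-60 one-dose screen run by NCI DTP: each cell line exposed to a single 10 µM dose, and percentage growth recorded against untreated growth.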

[1] = Cytotoxicity against human Hs578T cells assessed as cell growth at 10 uM after 48 hrs by SRB assay relative to control; assay type: functional; conditions: Hs-578T, read-out: Activity
Procedure, shortened: (§3)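 First-stage NCI-60 screen by the NCI Developmental Therapeutics Program. Each compound was tested once at a single concentration of 10 μM against the 60-cell-line panel. Growth percentage was reported for each cell line.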

IGROV-1 = experiment: Cytotoxicity against human IGROV1 cells assessed as cell growth at 10 uM after 48 hrs by SRB assay relative to control; assay type: functional; conditions: IGROV-1, 48 h, read-out: Activity; procedure, shortened: as §3
NCI-H23 = experiment: Cytotoxicity against human NCI-H23 cells assessed as cell growth at 10 uM after 48 hrs by SRB assay relative to control; assay type: functional; conditions: NCI-H23, 48 h, read-out: Activity; procedure, shortened: as §1
TK-10 = experiment: Cytotoxicity against human TK10 cells assessed as cell growth at 10 uM after 48 hrs by SRB assay relative to control; assay type: functional; conditions: TK-10, 48 h, read-out: Activity; procedure, shortened: as §2
NCI-H460 = experiment: Cytotoxicity against human NCI-H460 cells assessed as cell growth at 10 uM after 48 hrs by SRB assay relative to control; assay type: functional; conditions: NCI-H460, 48 h, read-out: Activity; procedure, shortened: as §1
MDA-MB-231 = experiment: Cytotoxicity against human MDA-MB-231 cells assessed as cell growth at 10 uM after 48 hrs by SRB assay relative to control; assay type: functional; conditions: MDA-MB-231, 48 h, read-out: Activity; procedure, shortened: as §1
ACHN = experiment: Cytotoxicity against human ACHN cells assessed as cell growth at 10 uM after 48 hrs by SRB assay relative to control; assay type: functional; conditions: read-out: Activity; procedure, shortened: as §3
M14 = experiment: Cytotoxicity against human M14 cells assessed as cell growth at 10 uM after 48 hrs by SRB assay relative to control; assay type: functional; conditions: M14, 48 h, read-out: Activity; procedure, shortened: as §3
RXF 393 = experiment: Cytotoxicity against human RXF393 cells assessed as cell growth at 10 uM after 48 hrs by SRB assay relative to control; assay type: functional; conditions: RXF 393, 48 h, read-out: Activity; procedure, shortened: as §1
SK-MEL-5 = experiment: Cytotoxicity against human SK-MEL-5 cells assessed as cell growth at 10 uM after 48 hrs by SRB assay relative to control; assay type: functional; conditions: SK-MEL-5, 48 h, read-out: Activity; procedure, shortened: as §1
HT-29 = experiment: Cytotoxicity against human HT-29 cells assessed as cell growth at 10 uM after 48 hrs by SRB assay relative to control; assay type: functional; conditions: HT-29, 48 h, read-out: Activity; procedure, shortened: as §3
KM12 = experiment: Cytotoxicity against human KM12 cells assessed as cell growth at 10 uM after 48 hrs by SRB assay relative to control; assay type: functional; conditions: KM12, 48 h, read-out: Activity; procedure, shortened: as §3
[2] = Cytotoxicity against human EKVX cells assessed as cell growth at 10 uM after 48 hrs by SRB assay relative to control; assay type: functional; conditions: read-out: Activity; procedure, shortened: as §3
A498 = experiment: Cytotoxicity against human A498 cells assessed as cell growth at 10 uM after 48 hrs by SRB assay relative to control; assay type: functional; conditions: A498, 48 h, read-out: Activity; procedure, shortened: as §3
DU-145 [3] = experiment: Cytotoxicity against human DU145 cells after 72 hrs by MTT assay; assay type: functional, cell-based; conditions: DU-145, 72 h
Procedure, shortened: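 DU-145 cells grown in RPMI-1640 with 5% heat-inactivated fetal calf serum at 37 °C, 5% CO2. About 2×10^3 cells per well were seeded and incubated for 24 h. Compounds were dissolved in DMSO freshly and diluted into medium (vehicle 0.1% DMSO), then cells were exposed for 72 h. MTT was added for 3 h at 37 °C and absorbance read at 570 nm.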

Malme-3M = experiment: Cytotoxicity against human MALME-3M cells assessed as cell growth at 10 uM after 48 hrs by SRB assay relative to control; assay type: functional; conditions: read-out: Activity; procedure, shortened: as §3
OVCAR-5 = experiment: Cytotoxicity against human OVCAR5 cells assessed as cell growth at 10 uM after 48 hrs by SRB assay relative to control; assay type: functional; conditions: OVCAR-5, 48 h, read-out: Activity; procedure, shortened: as §1
T47D = experiment: Cytotoxicity against human T47D cells assessed as cell growth at 10 uM after 48 hrs by SRB assay relative to control; assay type: functional; conditions: read-out: Activity; procedure, shortened: as §2
HCT-15 = experiment: Cytotoxicity against human HCT15 cells assessed as cell growth at 10 uM after 48 hrs by SRB assay relative to control; assay type: functional; conditions: HCT-15, 48 h, read-out: Activity; procedure, shortened: as §3
SK-MEL-28 = experiment: Cytotoxicity against human SK-MEL-28 cells assessed as cell growth at 10 uM after 48 hrs by SRB assay relative to control; assay type: functional; conditions: SK-MEL-28, 48 h, read-out: Activity; procedure, shortened: as §1
SK-OV-3 = experiment: Cytotoxicity against human SKOV3 cells assessed as cell growth at 10 uM after 48 hrs by SRB assay relative to control; assay type: functional; conditions: SK-OV-3, 48 h, read-out: Activity; procedure, shortened: as §1
U-251 = experiment: Cytotoxicity against human U251 cells assessed as cell growth at 10 uM after 48 hrs by SRB assay relative to control; assay type: functional; conditions: U-251, 48 h, read-out: Activity; procedure, shortened: as §2
SK-MEL-2 = experiment: Cytotoxicity against human SK-MEL-2 cells assessed as cell growth at 10 uM after 48 hrs by SRB assay relative to control; assay type: functional; conditions: SK-MEL-2, 48 h, read-out: Activity; procedure, shortened: as §1
LOX IMVI = experiment: Cytotoxicity against human LOXIMVI cells assessed as cell growth at 10 uM after 48 hrs by SRB assay relative to control; assay type: functional; conditions: read-out: Activity; procedure, shortened: as §3
HCC 2998 = experiment: Cytotoxicity against human HCC2998 cells assessed as cell growth at 10 uM after 48 hrs by SRB assay relative to control; assay type: functional; conditions: HCC 2998, 48 h, read-out: Activity; procedure, shortened: as §3
786-0 = experiment: Cytotoxicity against human 786-0 cells assessed as cell growth at 10 uM after 48 hrs by SRB assay relative to control; assay type: functional; conditions: 786-0, 48 h, read-out: Activity; procedure, shortened: as §3
DU-145 [4] = experiment: Cytotoxicity against human DU145 cells assessed as cell growth at 10 uM after 48 hrs by SRB assay relative to control; assay type: functional; conditions: DU-145, 48 h, read-out: Activity; procedure, shortened: as §3
BT-549 = experiment: Cytotoxicity against human BT549 cells assessed as cell growth at 10 uM after 48 hrs by SRB assay relative to control; assay type: functional; conditions: BT-549, 48 h, read-out: Activity; procedure, shortened: as §3
PC-3 = experiment: Cytotoxicity against human PC3 cells assessed as cell growth at 10 uM after 48 hrs by SRB assay relative to control; assay type: functional; conditions: PC-3, 48 h, read-out: Activity; procedure, shortened: as §1

Row | Structure (SMILES) | growth at 10 µM (NCI-H226) | growth at 10 µM (UACC-62) | growth at 10 µM (IGROV-1) | growth at 10 µM (NCI-H23) | growth at 10 µM (TK-10) | growth at 10 µM (MDA-MB-231) | growth at 10 µM (ACHN) | growth at 10 µM (M14) | growth at 10 µM (RXF 393) | growth at 10 µM (SK-MEL-5) | growth at 10 µM (HT-29) | IC50 (DU-145 [3]) | growth at 10 µM (Malme-3M) | growth at 10 µM (OVCAR-5) | growth at 10 µM (T47D) | growth at 10 µM (HCT-15) | growth at 10 µM (SK-MEL-28) | growth at 10 µM (U-251) | growth at 10 µM (SK-MEL-2) | growth at 10 µM (LOX IMVI) | further results
1 | O=C1c2ccccc2C(=O)c2c1ccc1nsnc21 | 97.8% | -82.3% | -88.3% | 16.1% | 97% | -17.3% | -94.3% | 74.5% | 20.1% | 8.52% | 117% | 7.41 µM | -71.6% | -20.1% | -45.5% | 1.48% | 15.5% | -89.3% | -73.2% | -50.6% | growth at 10 µM [1]: 7.4%; growth at 10 µM (NCI-H460): 77.4%; growth at 10 µM (KM12): 98.6%; growth at 10 µM [2]: 103%; growth at 10 µM (A498): 130%; growth at 10 µM (SK-OV-3): 101%; growth at 10 µM (HCC 2998): -0.74%; growth at 10 µM (786-0): -26%; growth at 10 µM (DU-145 [4]): 40.8%
2 | O=C1c2ccccc2C(=O)c2c1cc(Sc1cccc(Cl)c1)c1nsnc21 | 78.1% | -65% | -13.5% | -26.9% | 53.8% | -29.1% | -92.5% | -76.4% | -27.8% | 19% | 102% | 1.75 µM | -86.6% | 109% | -42.3% | 18% | 25% | -69.5% | -53.2% | -59.2% | growth at 10 µM [2]: 43.6%; growth at 10 µM (SK-OV-3): 95.4%; growth at 10 µM (BT-549): 36.2%; growth at 10 µM (HCC 2998): 102%; growth at 10 µM (786-0): -2.06%
3 | O=C1c2ccccc2C(=O)c2c1cc(SCc1ccc(Cl)cc1)c1nsnc21 | 82.1% | 102% | 84.2% | 82.1% | 122% | 95.2% | 94.3% | 126% | 105% | 89.6% | 96.4% | 7.51 µM | 86.4% | 104% | 83.8% | 97.9% | 95.3% | 94.4% | 110% | 86.7% | growth at 10 µM [1]: 88.6%; growth at 10 µM (NCI-H460): 105%; growth at 10 µM (PC-3): 82.9%; growth at 10 µM (KM12): 105%; growth at 10 µM (BT-549): 115%; growth at 10 µM (HCC 2998): 103%; growth at 10 µM (786-0): 118%; growth at 10 µM (DU-145 [4]): 115%
